According to PubChem BioAssay:
Unmarked numbers belong to inactive results. Results filed as inconclusive are left out. Active and inactive are the calls of the source.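 How the source made its calls, unless noted: active means cell viability at or below a set limit in both duplicate runs, the limit being the all-compound median minus 4 SD (cut at about 23% in these data, passing the limit was not always enough); inconclusive means no clear call, values can overlap the other calls; inactive means the rest.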

Key:
[1] = OD615 S. cerevisiae growth inhibition, permissive medium, pilot counter-assay, permissive growth control for S. cerevisiae lifespan shortening project (AID 705;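 active means growth inhibition above 25% in both replicates, a cutoff set 3 SD above the mean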); conditions: OD615, 24 h, at 10 µM, hits give high values
Procedure, shortened: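 Test system: Saccharomyces cerevisiae strain carrying genetically modified DeaD replicative-lifespan system; buffer or medium: SC raffinose/galactose permissive medium; dosing: one dose 10 µM, DMSO 0.25% final; times: 24 h exposure, 30 °C; measured by: OD at 615 nm; read-out basis: growth inhibition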

[2] = Restrictive medium S. cerevisiae growth inhibition, OD615, pilot screen of yeast lifespan reduction project, restrictive growth control (AID 706;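 active means growth inhibition above a set limit, 3 SD over mean compound inhibition, in both replicates, cut at about 43% in these data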;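 further: modified DeaD lifespan yeast strain shifted to restrictive glucose medium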); conditions: OD615, 48 h, at 10 µM, hits give high values
Procedure, shortened: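 material = engineered S. cerevisiae DeaD strain | buffer or medium = glucose-based CSMM-D restrictive medium | dosing = one concentration, 10 µM final, 0.25% DMSO | schedule = 4 h pre-growth plus 48 h compound exposure, 30 °C | detection = OD615 absorbance reading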

[3] = viability gain of MRP-1-high H69AR cells under doxorubicin, pilot screen, MRP-1 activator project, CellTiter-Glo, duplicate (AID 807;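 active means viability increase at or above a cutoff of the median across tested compounds plus 3 SD, cut at about 8.5% in these data, passing the limit was not always enough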;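 further: compound pretreatment 18-22 h then 72 h combined with doxorubicin; 0% = doxorubicin alone and 100% = vehicle without doxorubicin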); conditions: H69AR viability with doxorubicin, CellTiter-Glo luminescence; at 10 µM; hits give high values
[4] = growth suppression of beta-catenin knockout HCT116, pilot screen, human colon tumor cells (AID 823); conditions: CellTiter-Glo, 60 h, at 10 µM, hits give low values;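 further: 0% = wells killed by 20 µM Hyamine and 100% = untreated DMSO cell wells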
[5] = growth suppression of PTEN-deleted HCT116, pilot screen, cell-based, HCT116 clonal line, CellTiter-Glo (AID 824;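 active means viability at or below 27.92% in each of two runs, the all-compound median minus 4 SD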;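 further: 0% = 20 µM Hyamine control and 100% = vehicle cell control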); conditions: 60 h, at 10 µM, hits give low values
[6] = inhibitors of the yeast RAM network, pilot screen, dse1pr::URA3 reporter, 5-FOA selection (AID 869;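 active means inhibition over a set limit, the all-compound mean plus 3 SD, in both replicate runs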;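 further: 0% = DMSO wells with no growth and 100% = 10 µM 1-NA-PP1 with full growth; RAM network block rescues cells from 5-FOA so hits raise OD615 growth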); conditions: S. cerevisiae dse1pr::URA3 5-FOA growth, OD615, 2 d; at 10 µM; hits give high values; strain carries analog-sensitive mutant Cbk1 kinase
[7] = RAM signaling pathway blockade in yeast – S. cerevisiae, Pdr1DBD-CYC8 efflux-inhibited sensitized strain, primary screen (AID 1298;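 active means RAM network inhibition above 8.4% in each of two replicates, 3 SD over the compound average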;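 further: 0% = DMSO untreated cells without growth and 100% = 10 µM 1-NA-PP1 full growth; higher means more yeast growth rescued from 5-FOA killing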); conditions: S. cerevisiae cbk1-as DSE1-URA3 strain, 5-FOA growth OD615, 2 d; at 50 µM; hits give high values

SMILES | growth inhibition [1] [%] | growth inhibition [2] [%] | viability increase [3] [%] | viability [4] [%] | viability [5] | inhibition [6] [%] | RAM network inhibition [7] [%]
COc1cc(C(=O)Nc2cc(C)c(OCC(=O)N3CCOCC3)c(C)c2)cc(OC)c1OC | -2.29 | 1.77 | -2.98 | 88.8 | 90.4% | 1.64 | 4.86
O=C1CC(c2cccs2)CC(O)=C1C=NCCN1CCNCC1 (configuration not stated) | -11.8 | -6.3 | -0.54 | 98.9 | 97.2% | 0.995 | -0.42
Cc1ccc(Nc2nc(C3CC3)cs2)cc1 | -8.21 | -0.01 | -1.97 | 92.5 | 90.5% | 1.38 | 2.72
CC(C)c1ccc(NC(=O)c2cccnc2)cc1 | -3.85 | -12.2 | 0.68 | 89.4 | 94.3% | 0.32 | 2.26
CCOC(=O)N1CCC(NC(=O)CSCc2nc(-c3sccc3C)oc2C)CC1 | -9.01 | -10.5 | -1.24 | 90 | 83.5% | 1.34 | 6.2
CCc1cccc(Nc2cc(C)nc3nc(C)nn23)c1 | -14.3 | -3.76 | -3.25 | 96.7 | 88.3% | 2.72 | 2.83
COc1ccc(-c2nnc(NC(=O)c3ccccc3C)o2)cc1 | -8.78 | -11.7 | -2.73 | 27.6 | 25.3% (active) | 1.86 | 0.11
CCOC(=O)C1CCN(C(=O)c2oc3ccc(S(=O)(=O)N4CCCCCC4)cc3c2C)CC1 | 0.58 | -20.9 | -3.23 | 72.8 | 78.9% | 1.73 | 0.3
COc1ccc(CSc2nnnn2C)cc1F | -3.21 | 4.8 | -0.89 | 91.4 | 95% | 2.62 | -0.46
CCOc1ccc2[nH]cc(S(=O)(=O)c3ccc(F)cc3)c(=O)c2c1 | -4.64 | -19.8 | -0.98 | 78.7 | 87.2% | 0.455 | 2.36
CN(C)CCCNCCCNC(=O)/C(=N\O)c1ccccn1 | -3.34 | -2.4 | 1.1 | 93.3 | 105% | 1.53 | 2.45
CCC(C)NC(=O)CN(c1ccc2c(c1)OCO2)S(=O)(=O)c1c(C)n[nH]c1C (configuration not stated) | -12.1 | -7.16 | -1.79 | 107 | 99.4% | 1.34 | 2.93
O=C1CC(c2ccccc2)CN1C(=O)c1ccccc1 (configuration not stated) | 2.52 | -1.8 | 1.53 | 104 | 98.6% | 2.67 | 6.11
c1ccc(Nc2nc(N3CCOCC3)nc(N3CCOCC3)n2)cc1 | 5.75 | 6.58 | -6.19 | 67.9 | 67.2% | 0.65 | 1.44
O=C(NCCN1C(=O)C2C3C=CC(C3)C2C1=O)Nc1cccnc1 (configuration not stated) | -0.65 | -7.67 | -1.57 | 96.7 | 99.7% | 0.445 | 1.17
CSc1nc2c(c(=O)n1-c1ccc(F)cc1)SCC2 | -9.67 | -24.3 | -1.07 | 102 | 93.7% | 2.19 | 4.08
CC1CCCN(Cc2nc3c(c(=O)n(C)c(=O)n3C)n2Cc2cccc3ccccc23)C1 (configuration not stated) | -4.69 | -2.08 | -3.36 | 73.2 | 80% | 1.08 | 0.76
CCCCCn1c(CNC(=O)c2cccs2)nc2ccccc21 | -5.02 | 3.4 | -2.58 | 90.8 | 94% | 0.42 | 3.16

SMILES | growth inhibition [1] [%] | growth inhibition [2] [%] | viability increase [3] [%] | viability [4] [%] | viability [5] | inhibition [6] [%] | RAM network inhibition [7] [%]
O=C(C1CC(c2ccc(F)cc2)=NO1)N1CCc2ccccc2C1 (configuration not stated) | 1.34 | -7.89 | 0.59 | 101 | 99.5% | 1.91 | 7.63
COc1ccc(C(CNC(=O)C2CC(=O)N(Cc3ccc(C)cc3)C2)N(C)C)cc1 (configuration not stated) | -1.76 | -7.34 | -0.21 | 96 | 95.7% | 1.3 | 1.64
O=C(OCCOCCN=C1NS(=O)(=O)c2ccccc21)C1CC(=O)N(c2ccccc2)C1 (configuration not stated) | 4.05 | 5.13 | -1.16 | 100 | 87.3% | 2.11 | 1.23
CC(C)=C1C2C=CC1C(C(=O)Nc1cc(C)ccc1C)C2C(=O)O (configuration not stated) | -14.6 | -12.2 | -4.28 | 87.4 | 85.8% | 1.78 | 6.92
Cc1ccccc1CN1CCNC(=O)C1CC(=O)O (configuration not stated) | -13.2 | -14.1 | -3.29 | 105 | 96.2% | 2.04 | -0.64
CN1CCN(Cc2ccc(-c3ccc(Cl)cc3)o2)CC1 | -15.8 | -22.6 | -2.14 | 86.1 | 102% | 1.56 | 2.49
CCC(C)(C(=O)NC1CCCCC1)N(C(=O)C1CCC(=O)N1)c1ccc(C)cc1 (configuration not stated) | 2.44 | -4.21 | -1.97 | 98.7 | 92.1% | 1.71 | 1.9
CCCCN1C(=O)C2C(c3ccc(OC)cc3O)NC(CC(C)C)(C(=O)O)C2C1=O (configuration not stated) | -7.45 | -8.79 | 0.44 | 97.7 | 92.7% | 0.895 | 0.99
CC(c1ccccc1)N1CC(C(=O)N2CCN(c3ccccc3)CC2)CC1=O (configuration not stated) | 0.43 | 1.48 | -1.1 | 104 | 101% | 0.54 | 4.4
CC1=CS/C(=C(/C#N)C(=O)N2CCOCC2)N1c1ccccc1 | -2.33 | 1.7 | -1.17 | 94.2 | 94.7% | 0.255 | 0.92
CCc1cc(=O)oc2cc(C)cc(O)c12 | -16.6 | -7.76 | -1.72 | 95.3 | 99.8% | 0.2 | 1.99
O=C(c1cc(-c2cccc(O)c2)on1)N1CCc2ccccc2C1 | -7.54 | -17.6 | 1.48 | 114 | 99.2% | 0.005 | -2.99
O=C(c1cnn2ccccc12)N(Cc1ccco1)C1CCCC1 | -12 | -4.11 | -3.08 | 70 | 69.8% | 2.74 | 1.62
C=CCOC(=O)C1CC=CCC1C(=O)Oc1ccc(F)cc1F (configuration not stated) | -18.3 | -15.3 | -1.32 | 100 | 94% | 2.56 | 1.82
CCOC(=O)N1CCc2c(sc(NC(=O)c3ccc(S(=O)(=O)N4CCCC4)cc3)c2C#N)C1 | -3.65 | -5.41 | -1.2 | 99.1 | 85% | 2.04 | 5.32
CCc1nnc(NC(=O)CSc2nccn2-c2cccc(C)c2C)s1 | 2.46 | 32.5 | -5.37 | 46.2 | 42.9% | 0.935 | 1.37
O=C(CNC(=O)c1ccco1)OCC(=O)c1ccccc1 | -8.55 | 3 | -1.3 | 97.3 | 94.3% | 0.98 | 0.92
CCC(CC)C(=O)Nc1ccccc1NC(C)=O | -3.13 | 0.295 | 0.4 | 99.8 | 98% | 0.36 | 4.35
